NR1D1 modulator: Rev-erb alpha (human) modulation; P20393; Rev-erbα–FITC-DNA binding, fluorescence polarization, 90 min; activity, % at 10 µM; hit rate 0.79% among 370,000;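 active means activity above about 14%, limit read from the data; passing the limit was not always enough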
PG9 Ab binder: small molecules binding HIV-1 gp120 antibody PG9. TR-FRET gp120-PG9 antibody binding. inhibition, % at 6.7 µM. hit rate 0.43% among 360,000. AID 624416; in the data active means inhibition above about 8.5%
NR2E3 ag-1: agonists of human NR2E3 nuclear receptor. Q9Y5X4. CHO-S Gal4-NCOR/VP16-NR2E3 two-hybrid, luciferase. inhibition of corepressor binding, % at 3.98 µM. hit rate 0.35% among 360,000. AID 602229;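 active means inhibition above the mean of all tested compounds plus 3 SD, cut at about 70% in these data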;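 further: higher means lower luciferase signal from less NR2E3 corepressor binding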
Target sequence (Q9Y5X4 whole entry, looked up, the tested form may be a part): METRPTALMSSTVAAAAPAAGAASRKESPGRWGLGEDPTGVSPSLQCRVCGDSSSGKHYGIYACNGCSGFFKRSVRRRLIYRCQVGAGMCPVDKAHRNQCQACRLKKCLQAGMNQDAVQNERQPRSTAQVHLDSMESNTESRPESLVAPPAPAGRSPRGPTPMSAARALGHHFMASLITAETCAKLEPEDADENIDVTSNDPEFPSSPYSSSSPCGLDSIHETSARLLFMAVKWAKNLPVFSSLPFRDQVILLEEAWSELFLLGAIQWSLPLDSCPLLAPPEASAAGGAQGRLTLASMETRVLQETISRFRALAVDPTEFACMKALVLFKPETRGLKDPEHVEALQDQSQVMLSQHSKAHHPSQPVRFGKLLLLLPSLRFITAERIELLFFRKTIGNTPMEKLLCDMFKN
NR2E3 ag-2: activates human photoreceptor nuclear receptor NR2E3. inhibition of corepressor binding, % at 4.78 µM. GST-NR2E3/biotin-RetCOR TR-FRET, 1536-well. Q9Y5X4. hit rate 0.12% among 320,000;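 active means percent inhibition above the cutoff of mean plus 3 SD of all tested compounds, set per screening campaign, cut at about 20% in these data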
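Material: NR2E3–RetCOR corepressor complex / Amount: 1.35 nM GST-NR2E3 / Medium: Tris pH 7.5 / Compound: single nominal compound dose of 4.8 µM / Incubation: 5 h at 4 °C / Technique: TR-FRET, Eu(K)-anti-GST donor, streptavidin-D2 acceptor, ex 340, em 617/671 nm / Read-out basis: percent loss of FRET ratio relative to control wells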
PG9 bind confirm: PG9 antibody binding, confirmed; shares compounds with PG9 Ab binder; TR-FRET PG9 antibody binding, biochemical; inhibition, % at 6.7 µM; hit rate 90% among 1,500; in the data active means inhibition above about 9%
PGV04 counter: PGV04 control antibody binding, counter-screen; inhibition, % at 6.7 µM; hit rate 95% among 1,500; shares compounds with PG9 Ab binder; AID 651604; TR-FRET PGV04 antibody-gp120 binding, biochemical; in the data active means inhibition above about 9.5%
PG9 binder DR: PG9 antibody binding, dose response. IC50, µM. shares compounds with PG9 Ab binder. 95 tested, under 10 active. TR-FRET PG9 antibody-gp120 binding inhibition. AID 651848; in the data active means IC50 below about 10 µM
PGV04 binding DR: PGV04 binding, dose response counter-screen | shares compounds with PG9 Ab binder | TR-FRET binding to control antibody PGV04 | IC50, µM | hit rate 20% among 95 | AID 651937
PG126 binding DR: binds control antibody PG126 in PG9 counter-screen. TR-FRET binding to antibody PG126, counterscreen. shares compounds with PG9 Ab binder. AID 651939. IC50, µM. hit rate 20% among 95
Of the large screens only hits and unclear results are named; the others gave an inactive call (follow-up assays come after a bar, where shown). The list is not random: actives were taken first. Their share in the collection is about 1.4%. Unless noted, no stated cut-off is given here; in the data, active means IC50 below about 9 µM; inactive means the rest.

O=C1c2cccn2CC2Cc3ccccc3N12 (stereo not drawn)	none (no result: PG9 Ab binder, NR2E3 ag-1, NR2E3 ag-2)
O=C(O)c1ccccc1NC(=S)NC(=O)c1sc2ccccc2c1Cl	PG9 Ab binder 9.8 | PG9 bind confirm 17 | PGV04 counter 19
Cc1ccc(Sc2c(O)c3ccccc3n(C)c2=O)cc1	PG9 Ab binder 14 (no result: NR2E3 ag-2) | PG9 bind confirm 17 | PGV04 counter 24
O=C(CCNC(=O)c1ccco1)NNC(=O)c1ccc(Br)cc1	none (no result: NR2E3 ag-2)
CCc1ccc(-n2c(SCC(=O)Nc3cccc(S(=O)(=O)NC4=NCCCCC4)c3)nc3ccccc3c2=O)cc1	none
Cc1ccc(-c2nc(C3CCCN(S(=O)(=O)c4ccc(C)c(C)c4)C3)no2)cc1 (stereo not drawn)	none (no result: PG9 Ab binder, NR2E3 ag-1, NR2E3 ag-2)
Cc1cc(=O)oc2cc(NC(=O)C(C)Oc3cccc(Cl)c3)ccc12 (stereo not drawn)	PG9 Ab binder 10.0 | PG9 bind confirm 12 | PGV04 counter 19
O=S(=O)([O][Al])OC[C@H]1O[C@@](COS(=O)(=O)[O][Al])(O[C@H]2O[C@H](COS(=O)(=O)[O][Al])[C@@H](OS(=O)(=O)[O][Al])[C@H](OS(=O)(=O)[O][Al])[C@H]2OS(=O)(=O)[O][Al])[C@@H](OS(=O)(=O)[O][Al])[C@@H]1OS(=O)(=O)[O][Al]	none (no result: PG9 Ab binder, NR2E3 ag-1, NR2E3 ag-2)
CC(C)(C)OC(=O)/C=C/[C@H](CCCCl)Sc1ccc(C(C)(C)C)cc1	none (no result: PG9 Ab binder, NR2E3 ag-1, NR2E3 ag-2)
O=c1[nH]c(SCc2nc3ccccc3c(=O)n2-c2ccccc2)nc2ccccc12	PG9 Ab binder 13 | PG9 bind confirm 22 | PGV04 counter 28
c1cc2c(c(CC3CO3)c1CC1CO1)OCCOCCOCCOCCO2 (stereo not drawn)	none (no result: NR2E3 ag-2)
COc1cccc(C2/C(=C(\O)c3ccc(OC)c(OC)c3)C(=O)C(=O)N2c2cc(C)on2)c1 (stereo not drawn)	PG9 Ab binder 14 | PG9 bind confirm 25 | PGV04 counter 34
O=C(Nc1ccc2c(c1)OCO2)C1CCN(c2ccc(S(=O)(=O)N3CCOCC3)cc2)CC1	PG9 Ab binder 16 | PG9 bind confirm 27 | PGV04 counter 25 | PG9 binder DR inactive | PGV04 binding DR inactive | PG126 binding DR inactive
COC(=O)Cc1c(C)c2c(O)cc(C)cc2oc1=O	PG9 Ab binder 10 | PG9 bind confirm 18 | PGV04 counter 18 | PG9 binder DR inactive | PGV04 binding DR inactive | PG126 binding DR inactive
N#Cc1c(-c2ccccc2)c(C#N)c2nc3ccccc3n2c1N	PG9 Ab binder 8.8 | PG9 bind confirm 18 | PGV04 counter 24
Cc1cccc(C(=O)OCc2cc3ccccc3[nH]c2=O)c1	PG9 Ab binder 12 | PG9 bind confirm 13 | PGV04 counter 18
Cc1cccc(NC(=O)CSc2nc3nc4c(cc3c(=O)n2-c2ccccc2)CCCC4)c1	PG9 Ab binder 29 | PG9 bind confirm 25 | PGV04 counter 39
COC(=O)C1(C)CN(S(=O)(=O)c2ccc(C)cc2)c2cc(OC)ccc2C1=O (stereo not drawn)	PG9 Ab binder 8.6 | PG9 bind confirm 15 | PGV04 counter 18
CCCOc1ccc(F)cc1-c1cc(C(=O)Nc2ccc(C(C)C)cc2)[nH]n1	none (no result: NR2E3 ag-2)
Cc1cccc2cc(COC(=O)c3ccccc3)c(=O)[nH]c12	PG9 Ab binder 23 | PG9 bind confirm 22 | PGV04 counter 38
CCc1csc(N2[C@H](CN(CCOC)S(=O)(=O)c3ccccc3[N+](=O)[O-])[C@H](c3ccccc3)[C@@H]2CO)n1	none (no result: PG9 Ab binder, NR2E3 ag-1, NR2E3 ag-2)
O=[N+]([O-])c1ccc(Nc2ccccc2)c2nonc12	none
O=C(Nc1cccc(-c2nc3ccccc3o2)c1)c1ccc(N2C(=O)C3C4C=CC(C4)C3C2=O)cc1 (stereo not drawn)	none
CCOc1ccc2cc(C(=O)NCc3ccccc3)c(=N)oc2c1	PG9 Ab binder 40 | PG9 bind confirm 15 | PGV04 counter inactive | PG9 binder DR inactive | PGV04 binding DR inactive | PG126 binding DR inactive
Cc1cc(C)cc(NC(=O)C2CCN(S(=O)(=O)c3ccc4[nH]c(=O)ccc4c3)CC2)c1	PG9 Ab binder 13 | PG9 bind confirm 16 | PGV04 counter 30
Cc1cc2c(cc1S(=O)(=O)N1CCN(c3cccc(C(F)(F)F)c3)CC1)OCC(=O)N2	none
CC(C)C(=O)Oc1ccc(CO)cc1[C@H](CCN(C(C)C)C(C)C)c1ccccc1	none (no result: PG9 Ab binder, NR2E3 ag-1, NR2E3 ag-2)
O=C(CSc1nc2ccccc2c(=O)n1Cc1ccc(Cl)cc1)NCc1cccs1	PG9 Ab binder 17 | PG9 bind confirm 21 | PGV04 counter 30
Cc1cccc2cc(C#N)c(SCC(=O)NNC(=O)Cc3ccccc3)nc12	PG9 Ab binder 17 | PG9 bind confirm 35 | PGV04 counter 28
O=C(NCCc1ccccc1)OCc1cn(-c2ccc(Cl)cc2)nn1	none (no result: PG9 Ab binder, NR2E3 ag-1, NR2E3 ag-2)
CCCc1cc(=O)oc2cc(C)cc(O)c12	PG9 Ab binder 9.3 | PG9 bind confirm 14 | PGV04 counter 19
Cc1c(Cl)ccc2c(C(=O)O)cc(-c3ccccc3)nc12	none
CCOC(=O)c1ccccc1NC(=O)/C=C/c1cc(OC)c(OC)c(OC)c1	PG9 Ab binder 22 | PG9 bind confirm 19 | PGV04 counter 24
O=C(CSc1nc2ccccc2c(=O)[nH]1)NCc1ccc(Cl)cc1	PG9 Ab binder 12 | PG9 bind confirm 24 | PGV04 counter 27
CC(=O)c1ccc(NC(=O)CSc2nc(N)c3cc4c(nc3n2)CCCC4)cc1	PG9 Ab binder 22 | PG9 bind confirm 14 | PGV04 counter 26
Nc1c(C(=O)NCc2ccccc2)sc2nc(N3CCOCC3)c3c(c12)CCCC3	PG9 Ab binder 10 | PG9 bind confirm 8.6 | PGV04 counter 16
CC(=O)c1sc(NC(=O)COc2ccccc2)nc1C	none
O=C(Nc1ccc2c(c1)OCO2)NC1(C(F)(F)F)Oc2ccccc2O1	none
C[C@@H]1COc2cccc(F)c2S(=O)(=O)N1C	none (no result: PG9 Ab binder, NR2E3 ag-1, NR2E3 ag-2)
CCc1cc(=O)oc2cc(C)cc(O)c12	PG9 Ab binder 15 | PG9 bind confirm 14 | PGV04 counter 20
Cc1ccc(NC(=O)CSc2nnc(-c3ccncc3)n2C)cc1C	PG9 Ab binder 17 | PG9 bind confirm 15 | PGV04 counter 40
CCCCCNC(=O)C(CCc1ccccc1)n1c(=O)c(-c2ccccc2)nc2ccccc21 (stereo not drawn)	none (no result: NR2E3 ag-1, NR2E3 ag-2)
O=C(OCC#CCSc1nnc(-c2cccc3ccccc23)o1)c1ccc(OC(F)(F)F)cc1	none (no result: PG9 Ab binder, NR2E3 ag-1, NR2E3 ag-2)
COC(=O)c1sc(NC(=O)COc2ccccc2C)nc1C	PG9 Ab binder 11 | PG9 bind confirm 20 | PGV04 counter 28
COc1ccccc1NS(=O)(=O)c1cccc(NC(=O)c2[nH]c(C)c(C(C)=O)c2C)c1	PG9 Ab binder 12 | PG9 bind confirm 21 | PGV04 counter 19 | PG9 binder DR inactive | PGV04 binding DR inactive | PG126 binding DR inactive

Source: PubChem BioAssay
